Assay results: ChEMBL document CHEMBL3112425, “Design, synthesis, and structure-activity relationship studies of a potent PACE4 inhibitor” (J Med Chem, 2014)
Square brackets hold non-standard residues; d marks the D form. Peptide text beside a SMILES is read from it. * marks the point of attachment. Phe(4-guanidino) = N=C(N)Nc1ccc(C[C@H](N)C(=O)O)cc1; NH(4-amidinobenzyl) = N=C(N)c1ccc(CN*)cc1; X2 = N=C(N)NCCCN(CC(N)=O)N*; Nle = CCCC[C@H](N)C(=O)O

Experiments:
[1] = molecular target: T1, Proprotein convertase subtilisin/kexin type 6 (Homo sapiens, UniProt P29122); assay: Inhibition of human recombinant PACE4 expressed in drosophila schneider 2 cells using pyroGlu-Arg-Thr-Lys-Arg-AMC as substrate after 1 hr
T1 sequence (P29122 whole entry): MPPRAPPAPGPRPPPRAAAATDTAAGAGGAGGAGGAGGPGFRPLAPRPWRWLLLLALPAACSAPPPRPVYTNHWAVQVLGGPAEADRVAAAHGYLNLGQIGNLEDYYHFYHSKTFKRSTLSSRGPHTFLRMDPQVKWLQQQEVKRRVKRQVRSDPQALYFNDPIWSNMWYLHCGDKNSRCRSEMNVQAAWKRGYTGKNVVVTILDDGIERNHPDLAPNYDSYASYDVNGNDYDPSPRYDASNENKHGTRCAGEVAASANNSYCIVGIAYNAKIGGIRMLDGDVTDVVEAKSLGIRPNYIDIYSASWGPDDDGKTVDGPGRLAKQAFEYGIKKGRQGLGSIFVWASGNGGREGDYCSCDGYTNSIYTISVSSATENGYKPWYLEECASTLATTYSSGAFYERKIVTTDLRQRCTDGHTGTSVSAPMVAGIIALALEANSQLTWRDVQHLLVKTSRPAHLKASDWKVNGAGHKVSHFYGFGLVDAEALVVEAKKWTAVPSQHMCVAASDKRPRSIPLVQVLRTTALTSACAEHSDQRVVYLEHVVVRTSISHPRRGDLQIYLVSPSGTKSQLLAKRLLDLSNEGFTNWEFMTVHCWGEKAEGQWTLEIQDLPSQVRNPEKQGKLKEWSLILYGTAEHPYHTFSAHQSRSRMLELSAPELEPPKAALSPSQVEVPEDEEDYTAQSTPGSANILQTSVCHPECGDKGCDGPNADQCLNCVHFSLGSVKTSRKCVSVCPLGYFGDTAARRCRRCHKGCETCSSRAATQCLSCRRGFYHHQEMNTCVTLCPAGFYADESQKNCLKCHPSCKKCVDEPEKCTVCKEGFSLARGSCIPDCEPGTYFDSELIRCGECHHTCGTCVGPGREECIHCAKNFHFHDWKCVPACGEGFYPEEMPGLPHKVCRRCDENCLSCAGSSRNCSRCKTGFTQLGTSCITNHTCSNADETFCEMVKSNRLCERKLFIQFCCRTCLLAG
Method in brief: (§1)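 Human enzymes were expressed in Drosophila S2 cells and purified. Fluorogenic pyroGlu-RTKR-AMC was used at fixed concentration with varied inhibitor, 37 °C over 1 h. Buffers: furin, 100 mM Hepes pH 7.5, 1 mM CaCl2, 1 mM β-mercaptoethanol, 1.8 mg/mL BSA; PACE4 and PC7, 20 mM Bis-Tris pH 6.5, 1 mM CaCl2, 1.8 mg/mL BSA; PC2, same buffer at pH 5.7. Ki from IC50 (Cheng–Prusoff), or apparent Ki (Morrison) for tight binders. Triplicate, mean ± SD.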

Furin = Furin (Homo sapiens, UniProt P09958); assay: Inhibition of human recombinant furin expressed in drosophila schneider 2 cells using pyroGlu-Arg-Thr-Lys-Arg-AMC as substrate after 1 hr; method in brief: as §1
LNCaP = assay: Cytotoxicity against human LNCAP cells after 72 hrs by MTT assay; format: functional, cell-based
Method in brief: (§2)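 Prostate cancer cells were kept in RPMI 1640 at 37 °C, 5% CO2, with 5% FBS for DU145 and 10% FBS for LNCaP and PC3. After 24 h, medium was changed and peptides added at various concentrations, up to 350 μM. Viability was read by MTT after 72 h treatment. IC50 from dose–response curves, triplicate, mean ± SEM.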

[2] = Acute toxicity in human DU145 cells assessed as cell death/lysis at 100 uM after 4 hrs by LDH assay; format: cell-based, DU-145; conditions: read-out: INH
Method in brief: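 DU145 cells (RPMI 1640, 5% FBS, 37 °C, 5% CO2) plated; 24 h later peptides added at 100 μM. After 4 h, release of lactate dehydrogenase into the medium was quantified enzymatically with a commercial LDH cytotoxicity kit as the measure of acute membrane damage/lysis.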

PC-3 [3] = assay: Cytotoxicity against human PC3 cells up to 350 uM after 72 hrs by MTT assay; format: functional; method in brief: as §2
Plasma = assay: Drug degradation in CD-1 mouse plasma at 0.5 ug/uL after 30 mins by MALDI-TOF MS analysis; format: ADME, cell-free; conditions: 0.5 h
Method in brief: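 For fragment mapping, 100 μg peptide was incubated in murine plasma at 37 °C. At each time point, plasma samples were quenched with 3% TFA. Proteins were precipitated with 2 volumes acetonitrile and centrifuged at 17 000g. Supernatants were analyzed by MALDI-TOF MS for C-terminally truncated fragments.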

DU-145 = assay: Cytotoxicity against human DU145 cells after 72 hrs by MTT assay; format: functional, cell-based; conditions: DU-145, 72 h; method in brief: as §2
[4] = Half life in CD-1 mouse plasma at 0.5 ug/uL by RP-HPLC analysis; format: ADME, cell-free
Method in brief: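 Peptides at 0.5 μg/μL were incubated at 37 °C in heparinized plasma pooled from mixed-sex CD1 mice. At each time point the reaction was stopped with 1 M guanidinium-HCl, then acetonitrile, and proteins were spun out. Supernatant peptide AUC (RP-HPLC) was compared with non-incubated samples. Half-life came from a one-phase decay fit. Run ≥3 times, duplicate per time point.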

PC-3 [5] = assay: Cytotoxicity against human PC3 cells after 72 hrs by MTT assay; format: functional, cell-based; conditions: PC-3, 72 h; method in brief: as §2

Chain of Furin (P09958 whole entry): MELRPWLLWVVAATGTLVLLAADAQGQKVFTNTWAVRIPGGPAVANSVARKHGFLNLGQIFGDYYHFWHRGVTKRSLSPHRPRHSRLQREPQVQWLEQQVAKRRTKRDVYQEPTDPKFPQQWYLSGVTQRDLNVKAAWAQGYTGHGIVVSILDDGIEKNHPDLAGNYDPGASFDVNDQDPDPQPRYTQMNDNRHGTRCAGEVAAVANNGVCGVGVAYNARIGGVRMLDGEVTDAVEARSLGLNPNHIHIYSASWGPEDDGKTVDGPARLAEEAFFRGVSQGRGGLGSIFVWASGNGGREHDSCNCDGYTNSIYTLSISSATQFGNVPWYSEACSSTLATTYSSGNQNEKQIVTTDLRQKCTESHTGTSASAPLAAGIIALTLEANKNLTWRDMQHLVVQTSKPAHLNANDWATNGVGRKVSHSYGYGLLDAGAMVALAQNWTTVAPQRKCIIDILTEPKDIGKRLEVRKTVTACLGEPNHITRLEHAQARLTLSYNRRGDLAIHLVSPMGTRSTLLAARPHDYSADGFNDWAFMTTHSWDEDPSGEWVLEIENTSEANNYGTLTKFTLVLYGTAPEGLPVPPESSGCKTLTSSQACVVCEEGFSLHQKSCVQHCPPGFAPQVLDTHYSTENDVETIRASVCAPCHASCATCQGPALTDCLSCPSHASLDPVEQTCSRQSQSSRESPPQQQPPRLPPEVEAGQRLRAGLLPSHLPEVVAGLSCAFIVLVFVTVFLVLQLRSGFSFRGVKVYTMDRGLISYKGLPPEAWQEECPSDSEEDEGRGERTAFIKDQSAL

Ki [1] [nM]	Ki (Furin) [nM]	Stability (Plasma)	half-life at 0.5 ug/uL [4] [h]	Compound	IC50 (LNCaP) [nM]	cytotoxicity at 4 h, 100 µM [2] [%]	inhibition (INH) (PC-3 [3]) [%]	IC50 (DU-145) [nM]	IC50 (PC-3 [5]) [nM]
500	2550			CCCC[C@H](NC(C)=O)C(=O)N[C@@H](CCCC)C(=O)N[C@@H](CCCC)C(=O)N[C@@H](CCCC)C(=O)N[C@@H](CCCNC(=N)N)C(=O)N[C@H](C(=O)N[C@@H](CCCCN)C(=O)N[C@@H](CCCNC(=N)N)C(N)=O)C(C)C					
350	2100			CCCC[C@H](NC(=O)[C@H](CC(C)C)NC(=O)[C@H](CC(C)C)NC(C)=O)C(=O)N[C@@H](CCCC)C(=O)N[C@@H](CCCN=C(N)N)C(=O)N[C@H](C(=O)N[C@@H](CCCCN)C(=O)N[C@@H](CCCN=C(N)N)C(N)=O)C(C)C (Ac-LL[Nle][Nle]RVKR-NH2)					
39	980			CCCC[C@H](NC(=O)[C@H](CC(C)C)NC(C)=O)C(=O)N[C@@H](CC(C)C)C(=O)N[C@@H](CC(C)C)C(=O)N[C@@H](CCCNC(=N)N)C(=O)N[C@H](C(=O)N[C@@H](CCCCN)C(=O)N[C@@H](CCCNC(=N)N)C(N)=O)C(C)C (Ac-L[Nle]LLRVKR-NH2)					
14	680	Unstable		CCCC[C@H](NC(C)=O)C(=O)N[C@@H](CC(C)C)C(=O)N[C@@H](CC(C)C)C(=O)N[C@@H](CCCC)C(=O)N[C@@H](CCCNC(=N)N)C(=O)N[C@H](C(=O)N[C@@H](CCCCN)C(=O)N[C@@H](CCCNC(=N)N)C(N)=O)C(C)C	90000	< 5	<50	40000	
60	1070			CCCC[C@H](NC(C)=O)C(=O)N[C@@H](CCCC)C(=O)N[C@@H](CC(C)C)C(=O)N[C@@H](CCCC)C(=O)N[C@@H](CCCN=C(N)N)C(=O)N[C@H](C(=O)N[C@@H](CCCCN)C(=O)N[C@@H](CCCN=C(N)N)C(N)=O)C(C)C					
57	950			CCCC[C@H](NC(C)=O)C(=O)N[C@@H](CCCC)C(=O)N[C@@H](CC(C)C)C(=O)N[C@@H](CC(C)C)C(=O)N[C@@H](CCCN=C(N)N)C(=O)N[C@H](C(=O)N[C@@H](CCCCN)C(=O)N[C@@H](CCCN=C(N)N)C(N)=O)C(C)C					
170	2300			CCCC[C@H](NC(=O)[C@H](CC(C)C)NC(C)=O)C(=O)N[C@@H](CCCC)C(=O)N[C@@H](CC(C)C)C(=O)N[C@@H](CCCN=C(N)N)C(=O)N[C@H](C(=O)N[C@@H](CCCCN)C(=O)N[C@@H](CCCN=C(N)N)C(N)=O)C(C)C (Ac-L[Nle][Nle]LRVKR-NH2)					
400	1120		5.6	CC(=O)N[C@@H](CC(C)C)C(=O)N[C@@H](CC(C)C)C(=O)N[C@@H](CC(C)C)C(=O)N[C@@H](CC(C)C)C(=O)N[C@@H](CCCNC(=N)N)C(=O)N[C@H](C(=O)N[C@@H](CCCCN)C(=O)NN(CCCNC(=N)N)CC(N)=O)C(C)C (Ac-LLLLRVK-X2)	240000	< 5	<50	270000	
27	560			CCCC[C@H](NC(=O)[C@H](CC(C)C)NC(=O)[C@H](CC(C)C)NC(=O)[C@H](CC(C)C)NC(C)=O)C(=O)N[C@@H](CCCN=C(N)N)C(=O)N[C@H](C(=O)N[C@@H](CCCCN)C(=O)N[C@@H](CCCN=C(N)N)C(N)=O)C(C)C (Ac-LLL[Nle]RVKR-NH2)		< 5			
				CCCC[C@H](NC(=O)[C@H](CC(C)C)NC(=O)[C@H](CC(C)C)NC(=O)[C@H](CC(C)C)NC(C)=O)C(=O)N[C@@H](CCCNC(=N)N)C(=O)N[C@H](C(=O)N[C@@H](CCCCN)C(=O)N[C@@H](CCCNC(=N)N)C(N)=O)C(C)C (Ac-LLL[Nle]RVKR-NH2)	220000		<50	110000	
21	650			CCCC[C@H](NC(C)=O)C(=O)N[C@@H](CC(C)C)C(=O)N[C@@H](CC(C)C)C(=O)N[C@@H](CC(C)C)C(=O)N[C@@H](CCCNC(=N)N)C(=O)N[C@H](C(=O)N[C@@H](CCCCN)C(=O)N[C@@H](CCCNC(=N)N)C(N)=O)C(C)C	180000	< 5	<50	150000	
				CC(=O)N[C@@H](CC(C)C)C(=O)N[C@@H](CC(C)C)C(=O)N[C@@H](CC(C)C)C(=O)N[C@@H](CC(C)C)C(=O)N[C@@H](CCCNC(=N)N)C(=O)N[C@H](C(=O)N[C@@H](CCCCN)C(=O)NCc1ccc(C(=N)N)cc1)C(C)C (Ac-LLLLRVK-{NH(4-amidinobenzyl)})	40000			25000	150000
960	11000			CC(=O)N[C@@H](CC(C)C)C(=O)N[C@@H](CC(C)C)C(=O)N[C@@H](CC(C)C)C(=O)N[C@@H](CC(C)C)C(=O)N[C@@H](CCCNC(=N)N)C(=O)N[C@H](C(=O)N[C@@H](CCCCN)C(=O)N[C@@H](Cc1ccc(NC(=N)N)cc1)C(N)=O)C(C)C (Ac-LLLLRVK[Phe(4-guanidino)]-NH2)					
25	800		7.1	CCCC[C@@H](NC(C)=O)C(=O)N[C@@H](CC(C)C)C(=O)N[C@@H](CC(C)C)C(=O)N[C@@H](CC(C)C)C(=O)N[C@@H](CCCNC(=N)N)C(=O)N[C@H](C(=O)N[C@@H](CCCCN)C(=O)N[C@@H](CCCNC(=N)N)C(N)=O)C(C)C	90000	< 5		80000	150000

Compound	Ki [1] [nM]	Ki (Furin) [nM]	Stability (Plasma)	half-life at 0.5 ug/uL [4] [h]	IC50 (LNCaP) [nM]	cytotoxicity at 4 h, 100 µM [2] [%]	inhibition (INH) (PC-3 [3]) [%]	IC50 (DU-145) [nM]	IC50 (PC-3 [5]) [nM]
CC(=O)N[C@@H](CC(C)C)C(=O)N[C@@H](CC(C)C)C(=O)N[C@@H](CC(C)C)C(=O)N[C@H](CC(C)C)C(=O)N[C@@H](CCCNC(=N)N)C(=O)N[C@H](C(=O)N[C@@H](CCCCN)C(=O)N[C@@H](CCCNC(=N)N)C(N)=O)C(C)C	14000	9550							
CC(=O)N[C@@H](CC(C)C)C(=O)N[C@@H](CC(C)C)C(=O)N[C@H](CC(C)C)C(=O)N[C@@H](CC(C)C)C(=O)N[C@@H](CCCNC(=N)N)C(=O)N[C@H](C(=O)N[C@@H](CCCCN)C(=O)N[C@@H](CCCNC(=N)N)C(N)=O)C(C)C	6260	980			130000	< 5	<50	190000	
CC(=O)N[C@@H](CC(C)C)C(=O)N[C@H](CC(C)C)C(=O)N[C@@H](CC(C)C)C(=O)N[C@@H](CC(C)C)C(=O)N[C@@H](CCCN=C(N)N)C(=O)N[C@H](C(=O)N[C@@H](CCCCN)C(=O)N[C@@H](CCCN=C(N)N)C(N)=O)C(C)C	700	2800							
